Results on 2 molecules are retold here after paper PMC5855380 (Pharmacognosy Research, 2018).

This assay relates to HDFn cells. Nature of the assay: PrestoBlue cell viability assay, HDFn. The settings on record: Homo sapiens, 96 h, read-out: IC50 (half maximal inhibitory concentration), HDFn. Type of assay: cell-based. The essentials: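 HDFn cells grown in DMEM with 10% FBS and 1X antibiotic-antimycotic (37°C, 5% CO2); seeded at 1×10^4 viable cells/well and attached overnight. Test compound (DMSO stock, 0.1% final DMSO) added in two-fold dilutions, 50–0.39 µg/mL final, for 4 days. PrestoBlue 2 h; absorbance 570 nm normalized to 600 nm. Untreated, Zeocin and media-only background wells. Triplicates; IC50 from dose-response curves.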

Structures are written as SMILES. Converted amounts (≈) assume the structure as drawn.

Take `CC1(C)CC[C@]2(C(=O)O)CC[C@]3(C)C(=CC[C@@H]4[C@@]5(C)CC[C@H](O)C(C)(C)[C@@H]5CC[C@]43C)[C@@H]2C1` [Compound 2, oleanolic acid]: the IC50 came to 29.5 µg/mL (≈ 64.6 µM).
Turning to `CC(C)=CCC/C(C)=C/CC/C(C)=C/CC/C=C(\C)CC/C=C(\C)CCC=C(C)C` [Compound 3, squalene], the IC50 is 0.1 µg/mL (≈ 0.243 µM).
